Tests used:
[1] = molecular target: T1, Human immunodeficiency virus type 1 protease (Human immunodeficiency virus 1, UniProt Q72874); experiment: Inhibition of HIV-1 protease in 10% fetal calf serum(FCS)
Method in brief: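 COS A6 cells, which constitutively release viral capsids, were exposed to inhibitor in Dulbecco's PBS for 15 min. An equal volume of medium with 10% FCS plus inhibitor was then added and incubation continued for 3.75 h. Capsids were isolated from the supernatant, and polyprotein processing was scored as p24 by ELISA.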

COS A6 = experiment: (§1) Cytotoxicity on COS A6 cells in the absence of 10% fetal calf serum(FCS); assay type: functional
Method in brief: (§2)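 COS A6 cells, which are cloned progeny that constitutively release viral capsids, were cultured without fetal calf serum and exposed to compound. Viability was read by MTT stain assay, and the LD50 was derived from it.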

[2] = as §1; assay type: functional; conditions: read-out: LD50 (the source's name); method in brief: as §2
[3] = molecular target: Human immunodeficiency virus type 2 pol protein (Human immunodeficiency virus 2, UniProt P88142); experiment: Inhibition of HIV-2 protease in 5%DMSO
Method in brief: (§3)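 Purified recombinant HIV PR activity was followed by cleavage of a decapeptide substrate. Incubation was 30–45 min at 37 °C, and hydrolysis products were quantified by HPLC.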

[4] = molecular target: T1, Human immunodeficiency virus type 1 protease; experiment: Inhibition of HIV-1 protease in 5%DMSO; method in brief: as §3
[5] = molecular target: HIV-2 protease (Human immunodeficiency virus 2); experiment: Inhibitory concentration against HIV-2 protease in the absence of DMSO
[6] = molecular target: T1, Human immunodeficiency virus type 1 protease; experiment: Inhibitory concentration against HIV-1 protease in the absence of DMSO
Method in brief: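 The water-soluble dipotassium salt was tested against aspartyl proteases with no DMSO present, and IC50 values were determined.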

Sequence of Human immunodeficiency virus type 2 pol protein (P88142 whole entry): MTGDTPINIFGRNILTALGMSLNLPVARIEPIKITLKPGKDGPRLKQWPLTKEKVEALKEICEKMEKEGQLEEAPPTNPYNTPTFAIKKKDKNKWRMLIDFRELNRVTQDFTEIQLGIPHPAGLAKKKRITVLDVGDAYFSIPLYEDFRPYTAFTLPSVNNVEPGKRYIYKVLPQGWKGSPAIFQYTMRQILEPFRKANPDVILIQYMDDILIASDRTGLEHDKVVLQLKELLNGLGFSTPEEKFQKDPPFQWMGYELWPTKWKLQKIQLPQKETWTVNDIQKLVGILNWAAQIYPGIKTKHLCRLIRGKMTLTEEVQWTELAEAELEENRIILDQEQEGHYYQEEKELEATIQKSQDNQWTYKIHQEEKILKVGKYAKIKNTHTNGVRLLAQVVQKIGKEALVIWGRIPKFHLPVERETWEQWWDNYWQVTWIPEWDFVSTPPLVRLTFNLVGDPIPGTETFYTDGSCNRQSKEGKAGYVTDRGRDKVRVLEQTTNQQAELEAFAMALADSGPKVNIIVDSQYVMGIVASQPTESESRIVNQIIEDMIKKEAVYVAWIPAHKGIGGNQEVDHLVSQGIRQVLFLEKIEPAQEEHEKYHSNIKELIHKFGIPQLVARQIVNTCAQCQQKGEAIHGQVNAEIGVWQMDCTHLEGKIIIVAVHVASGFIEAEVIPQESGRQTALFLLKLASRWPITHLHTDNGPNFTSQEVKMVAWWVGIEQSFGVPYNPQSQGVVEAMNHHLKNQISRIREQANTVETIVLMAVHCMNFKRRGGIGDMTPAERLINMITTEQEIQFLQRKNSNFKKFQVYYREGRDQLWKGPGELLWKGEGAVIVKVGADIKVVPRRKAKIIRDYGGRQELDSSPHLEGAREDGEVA

Compound | IC50 [1] [µM] | LD50 (COS A6) [µM] | CC50 ([2]; COS A6) [µM] | IC50 [3] [µM] | IC50 [4] [µM] | CC50 [2] [µM] | IC50 [5] [µM] | IC50 [6] [µM]
3-[18-(2-Carboxy-ethyl)-8,13-bis-(1,2-diacetoxy-ethyl)-3,7,12,17-tetramethyl-22,24-dihydro-porphin-2-yl]-propionic acid;Co complex [listing 1 of 2 here] | 25 |  |  |  |  |  |  | 
3-[18-(2-Carboxy-ethyl)-8,13-bis-(1,2-diacetoxy-ethyl)-3,7,12,17-tetramethyl-22,24-dihydro-porphin-2-yl]-propionic acid;Co complex [listing 2 of 2 here] |  | 150 |  |  |  |  |  | 
CC1=C(C(COC(=O)c2ccc3ccccc3c2)OC(=O)c2ccc3ccccc3c2)c2cc3nc(cc4[nH]c(cc5[nH]c(cc1n2)c(C)c5CCC(=O)O)c(CCC(=O)O)c4C)C(C(COC(=O)c1ccc2ccccc2c1)OC(=O)c1ccc2ccccc2c1)=C3C (stereo unspecified) | > 150 |  | 250 | 23 | 14 |  |  | 
CC1=C(C(COC(=O)c2ccc(N(C)C)cc2)OC(=O)c2ccc(N(C)C)cc2)c2cc3nc(cc4[nH]c(cc5[nH]c(cc1n2)c(C)c5CCC(=O)O)c(CCC(=O)O)c4C)C(C(COC(=O)c1ccc(N(C)C)cc1)OC(=O)c1ccc(N(C)C)cc1)=C3C (stereo unspecified) | 75 |  | > 250 | 18 | 7 |  |  | 
CC[C@H](C)[C@H](NC(=O)[C@H](C(C)C)[C@@H](O)[C@H](O)[C@H](CC1CCCCC1)NC(=O)[C@H](Cc1c[nH]cn1)NC(=O)COc1cccc2ccccc12)C(=O)NCc1ccccn1 | 0.75 |  | 45 | 0.03 | < 0.001 |  |  | 
CC1=C(C(O)CO)c2cc3nc(cc4[nH]c(cc5[nH]c(cc1n2)c(C)c5CCC(=O)O)c(CCC(=O)O)c4C)C(C(O)CO)=C3C (stereo unspecified) | > 200 |  | 250 | 480 | 280 |  |  | 
C=CC1=C(C)c2cc3[nH]c(cc4nc(cc5[nH]c(cc1n2)c(C)c5CCC(=O)O)C(CCC(=O)O)=C4C)c(C)c3C=C [PROTOPORPHYRIN] | > 200 |  | < 50 | 500 | 300 |  |  | 
CC1=C(C(COC(=O)C23C[C@H]4C[C@@H](C2)C[C@@H](C3)C4)OC(=O)C23C[C@H]4C[C@@H](C2)C[C@@H](C3)C4)c2cc3nc(cc4[nH]c(cc5[nH]c(cc1n2)c(C)c5CCC(=O)O)c(CCC(=O)O)c4C)C(C(COC(=O)C12C[C@H]4C[C@@H](C1)C[C@@H](C2)C4)OC(=O)C12C[C@H]4C[C@@H](C1)C[C@@H](C2)C4)=C3C (stereo partly specified) |  |  | 250 | 13 | 5 |  |  | 
CC1=C(CCC(=O)O)c2cc3[nH]c(cc4[nH]c(cc5nc(cc1n2)C(C)=C5C(COC(=O)C1=CC1)OC(=O)C1=CC1)c(C)c4C(COC(=O)C1=CC1)OC(=O)C1=CC1)c(C)c3CCC(=O)O (stereo in doubt) | > 150 |  |  | 11 | 12 | 250 |  | 
3-[18-(2-Carboxy-ethyl)-8,13-bis-(1,2-diacetoxy-ethyl)-3,7,12,17-tetramethyl-22,24-dihydro-porphin-2-yl]-propionic acid;Cu complex [listing 1 of 2 here] |  |  |  |  |  |  | 0.47 | 
CC1=C(C(COC(=O)c2ccccc2)OC(=O)c2ccccc2)c2cc3nc(cc4[nH]c(cc5[nH]c(cc1n2)c(C)c5CCC(=O)O)c(CCC(=O)O)c4C)C(C(COC(=O)c1ccccc1)OC(=O)c1ccccc1)=C3C (stereo unspecified) | > 100 |  | 250 | 30 | 14 |  |  | 
3-[18-(2-Carboxy-ethyl)-8,13-bis-(1,2-diacetoxy-ethyl)-3,7,12,17-tetramethyl-22,24-dihydro-porphin-2-yl]-propionic acid;Cu complex [listing 2 of 2 here] |  | 80 |  |  |  |  |  | 
CC1=C(CCC(=O)O)c2cc3[nH]c(cc4[nH]c(cc5nc(cc1n2)C(C)=C5C(COC(=O)C1=CCC1)OC(=O)C1=CCC1)c(C)c4C(COC(=O)C1=CCC1)OC(=O)C1=CCC1)c(C)c3CCC(=O)O (stereo unspecified) | 10 |  | 25 | 1.55 | 0.7 |  |  | 0.9
3-[18-(2-Carboxy-ethyl)-8,13-bis-(1,2-diacetoxy-ethyl)-3,7,12,17-tetramethyl-22,24-dihydro-porphin-2-yl]-propionic acid;Mn complex |  | 70 |  |  |  |  |  | 
